Active and inactive are the calls of the source.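 How the source made its calls: active means maximum enhancement above 22% with a fitted EC50 greater than zero; inactive means the rest.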

The record followed here is PubChem BioAssay AID1442 (PCMD, 2008).

The first assay has as its system mutant MDM2 reporter cells, luciferase luminescence enhancement, 2 h. Kind of assay: compounds raising luminescence in mutant MDM2 cells – cell-based, luciferase luminescence, dose response (AID 1442).
Conditions: not given
The method, boiled down:
(§1)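 Material: MDM2-luciferase fusion reporter cells. Incubation: compound exposure of 2 h at 37 °C. Measured by: luminescence. Evaluation: blank-corrected % enhancement vs untreated cells. Control set: cells without compound as reference, wells for blank correction.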
What is called EC50 is the concentration giving half of the maximal effect. On to `COc1ccc(NC(=O)/C(Cl)=C(/Cl)S(=O)Cc2ccc(C)cc2)cn1` (configuration not stated), for which the EC50 is 0.84 µM.
`COC(=O)CSC1=C(C#N)C(=O)NC(c2ccccc2)S1` (configuration not stated): the EC50 is 4.1 µM.
Same read-out and setting: next, `Nc1cccc2c1C(=O)N(C(=O)/C=C/c1cccc(Br)c1)C2=O`: 16.5 µM; `CCN1C/C(=C/c2ccc(OC)c(O)c2)C(=O)/C(=C/c2ccc(OC)c(O)c2)C1`: 888 µM; `Cc1cc(C)nc(S/C=C/C(=O)c2ccc(F)cc2)n1`: 2.67 µM.
Same read-out and setting: the result for `COCCNC(=O)/C(C#N)=C/c1cccc(/C=C(\C#N)C(=O)NCCOC)c1` reads 0.73 µM.
Take `CCSc1nc2ccccc2n1C(=O)/C=C\c1ccc(OC)c(OC)c1`: the EC50 is 1630 µM.
The same measure, in the same setting: the result for `CCOC(=O)/C=C/C(=O)Nc1ccccc1-c1ccccc1NC(=O)/C=C/C(=O)OCC` reads 1320 µM.
Consider `C=C1C(=O)O[C@@H]2C[C@@H](C)[C@@H]3C=CC(=O)[C@@]3(C)[C@@H](O)[C@H]12`, for which the EC50 was 1.11 µM.
As for `C=CS(=O)(=O)c1ccc(Oc2ccc(S(=O)(=O)C=C)cc2)cc1`, the EC50 was 1.5 µM.
For the molecule `CC(NC(=O)Cn1ncc(Cl)c(Cl)c1=O)C12CC3CC(CC(C3)C1)C2` (configuration not stated), the EC50 is 41.6 µM.
`CN(C)c1nc(=NCc2ccco2)ss1`: the concentration for a half-maximal effect (EC50) is 0.1 µM.
Same read-out and setting: next, `O=C(/C=C/c1cccc([N+](=O)[O-])c1)n1cnc2ccccc21`: 1.72 µM.
On to `COc1cccc(OC)c1C(=O)NNC(=O)c1cccc(COc2ccc3c(c2)CCC3)c1`, for which the EC50 was 562 µM (inactive).
Still for that read-out and setting: the result for `CCSc1nc2ccccc2n1C(=O)/C=C/c1ccc(OC)c(OC)c1` reads 1.13 µM; that for `COc1ccc(CS(=O)/C(Cl)=C(/Cl)C(=O)Nc2ccc(OC)nc2)cc1` (configuration not stated), 3.41 µM; that for `Cc1ccc2c(c1)c1ccc3c(c1n2C)C(=O)C=CC3=O`, 1.83 µM.
On the same count and under the same terms, next, `CN(C)C(=S)SSC(=S)N(C)C`: 0.08 µM; `CC(C)c1ccc(OCc2cccc(C(=O)N/N=C/c3cccnc3)c2)cc1`: 200 µM (inactive).
On the same count and under the same terms, the result for `COc1ccc(NC(=O)/C(Cl)=C(/Cl)S(=O)Cc2ccc(Cl)cc2)cn1` (configuration not stated) reads 0.46 µM; that for `CN(C(=O)c1cccc(COc2ccc(Cl)cc2Cl)c1)c1ccccc1`, 15.6 µM (inactive); that for `CC(C)c1ccc2c(c1)C1(NN=C(c3ccccc3)S1)C(=O)N2` (configuration not stated), 1.42 µM.
As for `COc1cc(/C=C2\COC/C(=C\c3cc(OC)c(OC)c(OC)c3)C2=O)cc(OC)c1OC`, the half-maximal effective concentration (EC50) was 648 µM.
Still for that read-out and setting: the result for `CC1=NN(c2cccc(C(=O)O)c2)C(=O)/C1=C\C=C/c1ccccc1` reads 92.9 µM; that for `C=CCSc1nc2ccccc2n1C(=O)/C=C/c1cc(OC)c(OC)c(OC)c1`, 1.16 µM.
Same read-out and setting: next, `Cc1cccc2c1c1ccc3c(c1n2C)C(=O)C=CC3=O`: 1.43 µM; `CCOC(=O)C1=C(c2ccccc2)O/C(=C(/C#N)C(F)(F)F)S1`: 40.8 µM.
Still for that read-out and setting: next, `Cc1cc(C)nc(S/C=C/C(=O)c2ccccc2)n1`: 0.79 µM; `O=C(Cn1ncc(Cl)c(Cl)c1=O)NCC1CCCCC1`: 2.08 µM.
For `CCN(CC)c1ccc(/C=C2\C(=O)c3ccc(C(=O)O)cc3C2=O)cc1`, the EC50 is 216 µM (inactive).
On the same count and under the same terms, the result for `O=C(/C=C/c1cccnc1)/C=C/c1cccnc1` reads 0.58 µM; that for `CC(C)CC(=O)/C=C/n1c(=S)oc2ccccc21`, 4.79 µM; that for `CCOC(=O)N1C/C(=C\c2ccccc2)C(=O)/C(=C/c2ccccc2)C1`, 1.94 µM.

Tested on in another assay: not listed separately
The description is as above. To be noted: mutant MDM2 reporter cells, luciferase luminescence enhancement, 2 h; stronger effect = higher value. The method in brief:
as §1
In the case of `Cc1ccc(C=C2C(Cl)=C(Cl)C(Cl)=C2Cl)cc1`, the maximum enhancement is 10.2% (inactive).
Still for that read-out and setting: the result for `COc1ccccc1-c1cc(SC)c(C#N)c(=O)o1` reads 18% (inactive); that for `O=C1C(Cl)=C(N2CCCCC2)C(=O)C(Cl)=C1c1cnc(N2CCCCC2)s1`, 16.3% (inactive); that for `CCN(CC)c1ccc(/C=C2/C(=O)c3ccc(C(=O)O)cc3C2=O)cc1`, 15.6% (inactive).
